The record followed here is ChEMBL document CHEMBL3758101, “Synthesis and biological evaluation of fluorinated 1,5-diarylpyrrole-3-alkoxyethyl ether derivatives as selective COX-2 inhibitors endowed with anti-inflammatory activity” (Eur J Med Chem, 2016).

Active and inactive are the calls of the source.

For assay [1], the system named is Rattus norvegicus. Nature of the assay: Antiinflammatory activity in Sprague-Dawley rat model of carrageenan-induced paw edema assessed as volume of paw edema at 20 mg/kg, po administered 2 hrs post carrageenan challenge measured after 60 mins by plethysmometry (reference value: 2.73 +/- 0.07 ml). Type of assay: functional. Background: The carrageenan paw model is a standard test of acute inflammation.

In assay [2] the test system is Rattus norvegicus. Put plainly: Antiinflammatory activity in Sprague-Dawley rat model of carrageenan-induced paw edema assessed as paw volume at 10 mg/kg, po administered 2 hrs post carrageenan challenge measured after 90 mins by plethysmometry (reference value: 37.2 +/- 3.4 ml). Type of assay: functional.
In assay [3] the test system is Rattus norvegicus. Nature of the assay: Antihyperalgesic effect in Sprague-Dawley rat model of monosodium iodoacetate-induced osteoarthritis assessed as withdrawal threshold at 10 mg/kg, ip administered 14 days post MIA challenge measured after 30 mins by paw pressure test (reference value: 37.8 +/- 3.3 g). Type of assay: functional. The method, boiled down:
(§1)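 Male Sprague–Dawley rats (200–250 g). MIA (2 mg/25 µL) was injected into the left tibiotarsal joint on day 0 under 2% isoflurane; controls received 25 µL saline. On day 14 compound or vehicle was given at time 0. Paw pressure threshold (g) was read with an analgesimeter using a blunt conical probe on the dorsal paw at 30, 60, 90 and 120 min. Mean ± s.e.m., 6 rats.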

The test system of assay [4] is HaCaT. Put plainly: Antiproliferative activity against human HaCaT cells at 1 uM after 24 hrs by BrdU incorporation assay. Type of assay: functional, cell-based. In short, it runs like this: (§2)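 HaCaT human keratinocytes were grown in high-glucose DMEM with 10% FBS and 2 mM L-glutamine at 37 °C and 5% CO2 to 80% confluency. Cells were treated 24 h with compound at 1, 10 or 50 µM (final DMSO ≤0.1%). Proliferation was read by BrdU incorporation as % of DMSO control; three experiments.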
(In general: Incorporation of labelled thymidine or its analogues reports DNA synthesis.)

The test system of assay [5] is HaCaT. Nature of the assay: Antiproliferative activity against human HaCaT cells at 50 uM after 24 hrs by BrdU incorporation assay. Type of assay: functional, cell-based. In short, it runs like this: as §2
Assay [6] deals with Rattus norvegicus. Put plainly: Antihyperalgesic effect in Sprague-Dawley rat model of monosodium iodoacetate-induced osteoarthritis assessed as withdrawal threshold at 3 mg/kg, ip administered 14 days post MIA challenge measured after 120 mins by paw pressure test (reference value: 39.2 +/- 4 g). Type of assay: functional. In short, it runs like this: as §1
Assay [7] relates to Rattus norvegicus. Nature of the assay: Antiinflammatory activity in Sprague-Dawley rat model of carrageenan-induced paw edema assessed as paw volume at 20 mg/kg, po administered 2 hrs post carrageenan challenge measured after 30 mins by plethysmometry (reference value: 34.1 +/- 2.3 ml). Type of assay: functional.
In assay [8] the test system is Rattus norvegicus. Nature of the assay: Antiinflammatory activity in Sprague-Dawley rat model of carrageenan-induced paw edema assessed as volume of paw edema at 3 mg/kg, po administered 2 hrs post carrageenan challenge measured after 60 mins by plethysmometry (reference value: 2.73 +/- 0.07 ml). The class given is functional.
Assay [9] has as its system Rattus norvegicus. Put plainly: Antihyperalgesic effect in Sprague-Dawley rat model of monosodium iodoacetate-induced osteoarthritis assessed as withdrawal threshold at 20 mg/kg, ip administered 14 days post MIA challenge measured after 60 mins by paw pressure test (reference value: 36.1 +/- 3.5 g). The class given is functional. The method, boiled down:
as §1

Assay [10] has as its system Rattus norvegicus. Put plainly: Antihyperalgesic activity in Sprague-Dawley rat model of carrageenan-induced inflammatory pain assessed as paw pressure threshold at 3 mg/kg, po administered 2 hrs post carrageenan challenge measured after 60 mins by paw pressure test (reference value: 35.4 +/- 3.6 g).
The target of assay [11] is T1, Prostaglandin G/H synthase 2 (Mus musculus, UniProt Q05769).
T1 sequence (Q05769 whole entry): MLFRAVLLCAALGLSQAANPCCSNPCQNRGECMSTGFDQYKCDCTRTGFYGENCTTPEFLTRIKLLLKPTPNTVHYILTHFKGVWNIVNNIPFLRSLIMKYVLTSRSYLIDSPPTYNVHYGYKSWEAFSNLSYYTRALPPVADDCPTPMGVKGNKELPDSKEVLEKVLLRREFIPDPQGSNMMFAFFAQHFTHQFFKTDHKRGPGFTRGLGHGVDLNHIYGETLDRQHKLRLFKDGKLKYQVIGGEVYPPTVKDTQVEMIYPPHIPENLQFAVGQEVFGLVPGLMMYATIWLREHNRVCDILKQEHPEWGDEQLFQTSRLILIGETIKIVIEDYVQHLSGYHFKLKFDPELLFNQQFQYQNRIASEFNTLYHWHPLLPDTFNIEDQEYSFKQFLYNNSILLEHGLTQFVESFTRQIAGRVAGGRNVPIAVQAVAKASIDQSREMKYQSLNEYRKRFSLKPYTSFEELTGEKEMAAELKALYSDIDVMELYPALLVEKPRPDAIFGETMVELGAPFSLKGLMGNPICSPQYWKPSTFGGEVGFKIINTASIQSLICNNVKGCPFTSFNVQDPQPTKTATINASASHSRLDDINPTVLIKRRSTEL
Put plainly: Inhibition of COX-2 in mouse J774 cells assessed as reduction in LPS-induced PGE2 level incubated for 24 hrs by radio immunoassay. The class given is cell-based. The method, boiled down: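 Murine J774 macrophages were stimulated for 24 h with E. coli LPS (10 µg/mL) to induce COX-2, with or without compound (0.001–10 µM). Supernatant PGE2 was measured by RIA as % inhibition of production versus control; triplicate wells, mean of three experiments, IC50 from a sigmoidal variable-slope fit.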

Assay [12] concerns Rattus norvegicus. Put plainly: Antihyperalgesic activity in Sprague-Dawley rat model of carrageenan-induced inflammatory pain assessed as paw pressure threshold at 3 mg/kg, po administered 2 hrs post carrageenan challenge measured after 30 mins by paw pressure test (reference value: 34.1 +/- 2.3 g).
Assay [13] concerns Rattus norvegicus. Nature of the assay: Antihyperalgesic effect in Sprague-Dawley rat model of monosodium iodoacetate-induced osteoarthritis assessed as withdrawal threshold at 10 mg/kg, ip administered 14 days post MIA challenge measured after 90 mins by paw pressure test (reference value: 37.8 +/- 3.1 g). The class given is functional. The method, boiled down: as §1
Assay [14] deals with Rattus norvegicus. Put plainly: Antihyperalgesic effect in Sprague-Dawley rat model of monosodium iodoacetate-induced osteoarthritis assessed as withdrawal threshold at 3 mg/kg, ip administered 14 days post MIA challenge measured after 90 mins by paw pressure test (reference value: 37.8 +/- 3.1 g). Type of assay: functional. The method, boiled down: as §1
The subject of assay [15] is Rattus norvegicus. Put plainly: Antiinflammatory activity in Sprague-Dawley rat model of carrageenan-induced paw edema assessed as paw volume at 3 mg/kg, po administered 2 hrs post carrageenan challenge measured after 90 mins by plethysmometry (reference value: 37.2 +/- 3.4 ml). The class given is functional.
Assay [16] concerns Rattus norvegicus. Nature of the assay: Antihyperalgesic effect in Sprague-Dawley rat model of monosodium iodoacetate-induced osteoarthritis assessed as withdrawal threshold at 3 mg/kg, ip administered 14 days post MIA challenge measured after 30 mins by paw pressure test (reference value: 37.8 +/- 3.3 g). The class given is functional. In short, it runs like this: as §1
Assay [17] deals with Rattus norvegicus. Put plainly: Antihyperalgesic effect in Sprague-Dawley rat model of monosodium iodoacetate-induced osteoarthritis assessed as withdrawal threshold at 10 mg/kg, ip administered 14 days post MIA challenge measured after 60 mins by paw pressure test (reference value: 36.1 +/- 3.5 g). The class given is functional. In short, it runs like this:
as §1

The subject of assay [18] is Mus musculus. Put plainly: Antinociceptive activity in CD1 albino mouse model of acetic acid-induced visceral pain assessed as number of writhes at 10 mg/kg, po pretreated for 30 mins before acetic acid challenge measured after 5 mins (reference value: 30.5 +/- 1.7). Type of assay: functional.
In assay [19] the test system is Mus musculus. Nature of the assay: Antinociceptive activity in CD1 albino mouse model of acetic acid-induced visceral pain assessed as number of writhes at 3 mg/kg, po pretreated for 30 mins before acetic acid challenge measured after 5 mins (reference value: 30.5 +/- 1.7). Type of assay: functional.

On to `Cc1c(CCOCCCF)cc(-c2ccc(S(C)(=O)=O)cc2)n1-c1ccc(F)cc1`, for which the Activity stood at 2.06 mL in the assay with Rattus norvegicus [1]; 47.2 g with Rattus norvegicus [2]; 50.3 g with Rattus norvegicus [3]; 39 g in the assay with Rattus norvegicus [6]; 53.9 g in the assay on Rattus norvegicus [7]; 2.38 mL with Rattus norvegicus [8]. Besides, the Activity in the assay on Rattus norvegicus [9] came out at 54.5 g; in the assay with Rattus norvegicus [10] it was 49.2 g; in the assay with Rattus norvegicus [12] it was 45.2 g; with Rattus norvegicus [13] it was 44.3 g; with Rattus norvegicus [14] it was 42.4 g; in the assay with Rattus norvegicus [15], 44.8 g. For the same compound, the Activity amounted to 47.9 g with Rattus norvegicus [16], 51.8 g in the assay with Rattus norvegicus [17], 11.4 in the assay on Mus musculus [18] and 21.8 with Mus musculus [19]. Also, in the assay with HaCaT [4], the result was inactive. Moreover, in the assay with HaCaT [5], the outcome was Active. In addition, the IC50 (commonly the concentration at which inhibition is half-maximal) in assay [11] amounted to 7 nM.
